One may read the IC50 as the concentration that inhibits the measured activity by half. A lower IC50 goes with higher potency. A word on the logP: it is a log measure of how a compound divides between an organic and an aqueous phase.

The source of these data is ChEMBL document CHEMBL2016546, “Synthesis, characterization, molecular docking and cytotoxic activity of novel plumbagin hydrazones against breast cancer cells” (Bioorg Med Chem Lett, 2012).

Series [1] has as its target Transcription factor p65 (Homo sapiens) (UniProt Q04206). In words: Inhibition of NFkappaB p65 subunit expression in human MDA-MB-231 cells at 1.5 uM after 48 hrs by Western blot analysis. It is filed as cell-based. Put shortly:
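MDA-MB-231 cells were exposed to compounds for 48 h, with a vehicle-treated control. NF-κB p65 subunit levels were detected by Western blot, using β-actin as the protein loading control.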
(In general: A western blot detects proteins with antibodies after separation by electrophoresis.)

The subject of series [2] is MDA-MB-468. Description: Antiproliferative activity against ER-negative human MDA-MB-468 cells after 48 hrs by MTT assay. It is filed as functional, cell-based. The following applies: MDA-MB-468, 48 h. Put shortly: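 MDA-MB-468 cells plated at 3 × 10³/well in medium containing 10% fetal calf serum, penicillin (50 U/mL) and streptomycin, at 37 °C under 5% CO₂. DMSO-dissolved compounds were added 24 h post-seeding and exposure lasted 48 h. MTT (0.5 mg/mL) was applied for 2 h at 37 °C, then DMSO for 30 min at room temperature. Eight wells per treatment, at least three independent repeats.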

The test system of series [3] is MDA-MB-231. In words: Antiproliferative activity against ER-negative human MDA-MB-231 cells after 48 hrs by MTT assay. The following applies: MDA-MB-231, 48 h. For orientation: Tetrazolium dyes change colour on reduction, which living cells bring about.
The nature of series [4]: Partition coefficient, log P pf the compound. The following applies: octanol/water. It is filed as physicochemical.
In series [5] the test system is MCF7. Description: Antiproliferative activity against ER-positive human MCF7 cells after 48 hrs by MTT assay. The following applies: MCF7, 48 h.

The source made the active and inactive calls. The calls are words filed in the database; no cut-off is given here.

Transcription factor p65 (Homo sapiens), sequence (Q04206 whole entry): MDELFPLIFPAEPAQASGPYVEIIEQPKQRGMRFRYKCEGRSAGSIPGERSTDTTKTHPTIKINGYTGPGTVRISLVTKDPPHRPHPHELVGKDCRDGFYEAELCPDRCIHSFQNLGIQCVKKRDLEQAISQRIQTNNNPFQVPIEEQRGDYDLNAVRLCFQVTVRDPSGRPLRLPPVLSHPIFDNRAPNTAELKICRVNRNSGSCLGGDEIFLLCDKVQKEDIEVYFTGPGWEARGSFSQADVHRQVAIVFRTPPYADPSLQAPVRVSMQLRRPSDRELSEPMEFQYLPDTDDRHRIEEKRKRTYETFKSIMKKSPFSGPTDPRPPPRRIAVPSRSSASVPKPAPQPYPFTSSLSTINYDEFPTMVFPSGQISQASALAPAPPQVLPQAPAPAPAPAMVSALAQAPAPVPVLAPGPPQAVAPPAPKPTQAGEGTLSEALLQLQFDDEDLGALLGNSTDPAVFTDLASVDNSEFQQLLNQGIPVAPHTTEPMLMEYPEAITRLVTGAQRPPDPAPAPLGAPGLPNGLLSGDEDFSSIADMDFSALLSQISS

As for `CC1=C/C(=N\NC(=O)c2cccnc2)c2c(O)cccc2C1=O`, the inhibition entry in series [1] is “Active”. For the same compound, the IC50 in series [2] was 1.9 µM; in series [3], 1.9 µM; in series [5], 2.7 µM. Further, in series [4] (read-out: logP), the logP was 3.13.
Consider `CC1=C/C(=N\NC(=O)c2ccncc2)c2c(O)cccc2C1=O`, for which the inhibition entry in series [1] is “Active”. Moreover, the IC50 in series [2] was 3.3 µM; in series [3], 3.3 µM; in series [5], 6.2 µM. In series [4] (read-out: logP), the logP was found to be 2.86.
`CC1=C/C(=N\NC(=O)c2ccccc2O)c2c(O)cccc2C1=O`: the inhibition result in series [1] is “Active”. Further, the values for the IC50 in series [2], in series [3] and in series [5] were 2.9 µM, 3.8 µM and 5.3 µM, respectively. For the same compound, the logP in series [4] (read-out: logP) was found to be 4.17.
Turning to `CC1=CC(=O)c2c(O)cccc2C1=O` [PLUMBAGIN], the inhibition result in series [1] was “Active”. For the same compound, the figures for the IC50 in series [2], in series [3] and in series [5] were 2.5 µM, 3.5 µM and 5.5 µM, respectively. In addition, in series [4], the logP turned out to be 0.89.
In the case of `CC1=C/C(=N\NC(=O)c2ccccc2)c2c(O)cccc2C1=O`, the inhibition entry in series [1] was “Active”. The IC50 worked out at 2 µM in series [2], 2.1 µM in series [3] and 2.8 µM in series [5]. In series [4] (read-out: logP), the logP is 4.
